Activity calls are given as the source filed them. The rule behind the calls is not given here.
What was measured:
[1] = target: T1, Protein cereblon/3-hydroxy-3-methylglutaryl-coenzyme A reductase (Cricetulus griseus) (UniProt P00347+G3H338); test: Protac activity at CRBN/HMGCR in Insig-1/Insig-2 deficient Chinese hamster SRD15 cells assessed as HMGCR level at 0.1 uM after 16 hrs by immunoblotting analysis (reference value: 1)
In short: (§1)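 Dose-response in SRD15 cells in Medium A with 5% FBS, 16 h treatment, DMSO final 0.1% or lower. RIPA lysates immunoblotted for HMGCR. HMGCR densitometry normalized to actin, with the DMSO group set to 1. Three repeats. DC50 is taken from a dose-response fit of the semi-quantitative blots, mean of 3 independent experiments.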
Target sequence in this assay (G3H338 1-445 partner): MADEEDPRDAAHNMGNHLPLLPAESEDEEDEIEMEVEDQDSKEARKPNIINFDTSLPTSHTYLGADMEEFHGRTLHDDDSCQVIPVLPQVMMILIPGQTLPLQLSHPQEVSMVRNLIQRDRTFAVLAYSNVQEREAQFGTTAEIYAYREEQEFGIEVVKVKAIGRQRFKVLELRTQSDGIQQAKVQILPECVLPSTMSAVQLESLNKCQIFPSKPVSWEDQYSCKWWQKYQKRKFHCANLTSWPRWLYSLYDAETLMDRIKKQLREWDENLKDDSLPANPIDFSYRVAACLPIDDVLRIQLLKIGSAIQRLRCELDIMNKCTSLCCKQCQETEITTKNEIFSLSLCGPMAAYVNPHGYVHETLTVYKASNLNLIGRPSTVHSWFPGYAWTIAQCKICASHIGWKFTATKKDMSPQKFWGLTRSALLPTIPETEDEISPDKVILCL
Target sequence in this assay (P00347 whole entry): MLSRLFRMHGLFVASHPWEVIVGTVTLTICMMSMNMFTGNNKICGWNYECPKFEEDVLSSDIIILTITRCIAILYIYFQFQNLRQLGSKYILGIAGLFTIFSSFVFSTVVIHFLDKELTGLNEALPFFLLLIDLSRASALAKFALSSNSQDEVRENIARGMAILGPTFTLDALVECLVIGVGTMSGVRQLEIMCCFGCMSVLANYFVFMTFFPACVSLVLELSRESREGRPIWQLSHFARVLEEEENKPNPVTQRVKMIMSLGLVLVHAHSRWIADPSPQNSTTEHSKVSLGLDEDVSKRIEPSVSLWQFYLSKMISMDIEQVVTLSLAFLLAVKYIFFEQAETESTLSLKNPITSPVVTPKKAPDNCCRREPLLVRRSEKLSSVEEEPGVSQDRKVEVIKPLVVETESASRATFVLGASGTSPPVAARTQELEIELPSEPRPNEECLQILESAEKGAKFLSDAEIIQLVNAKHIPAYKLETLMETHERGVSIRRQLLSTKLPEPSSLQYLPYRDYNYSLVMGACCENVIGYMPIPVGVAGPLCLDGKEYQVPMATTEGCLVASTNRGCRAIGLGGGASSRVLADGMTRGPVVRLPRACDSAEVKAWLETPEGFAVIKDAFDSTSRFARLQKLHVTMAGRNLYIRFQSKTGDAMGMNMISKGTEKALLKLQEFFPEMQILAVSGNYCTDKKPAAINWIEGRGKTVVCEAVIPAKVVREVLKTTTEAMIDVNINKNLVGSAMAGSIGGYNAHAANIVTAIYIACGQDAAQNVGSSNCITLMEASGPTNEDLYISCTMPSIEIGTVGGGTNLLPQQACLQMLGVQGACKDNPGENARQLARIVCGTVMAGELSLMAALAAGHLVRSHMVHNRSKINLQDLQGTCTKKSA

[2] = target: T1, Protein cereblon/3-hydroxy-3-methylglutaryl-coenzyme A reductase (Cricetulus griseus); test: Protac activity at CRBN/HMGCR in Insig-1/Insig-2 deficient Chinese hamster SRD15 cells assessed as HMGCR level at 3 uM after 16 hrs by immunoblotting analysis (reference value: 1); in short: as §1
[3] = target: T1, Protein cereblon/3-hydroxy-3-methylglutaryl-coenzyme A reductase (Cricetulus griseus); test: Protac activity at CRBN/HMGCR in Insig-1/Insig-2 deficient Chinese hamster SRD15 cells assessed as HMGCR level at 1 uM after 16 hrs in presence of 0.1 uM pomalidomide by immunoblotting analysis (reference value: 1)
Target sequence in this assay (G3H338 1-445 partner): as the sequence (G3H338 1-445 partner) above
Target sequence in this assay (P00347 whole entry): as the sequence (P00347 whole entry) above

[4] = target: T1, Protein cereblon/3-hydroxy-3-methylglutaryl-coenzyme A reductase (Cricetulus griseus); test: Protac activity at CRBN/HMGCR in Insig-1/Insig-2 deficient Chinese hamster SRD15 cells assessed as HMGCR level at 1 uM after 16 hrs in presence of 10 uM pomalidomide by immunoblotting analysis (reference value: 1)
Target sequence in this assay (G3H338 1-445 partner): as the sequence (G3H338 1-445 partner) above
Target sequence in this assay (P00347 whole entry): as the sequence (P00347 whole entry) above

[5] = target: T2, Protein cereblon/3-hydroxy-3-methylglutaryl-coenzyme A reductase (Homo sapiens) (UniProt P04035+Q96SW2); test: Protac activity at human Flag-tagged CRBN/T7-tagged HMGCR transfected in Insig-1/Insig-2 deficient Chinese hamster SRD15 cells assessed as induction of HMGCR degradation at 0.01 to 1 uM after 16 hrs by immunoblotting analysis
In short: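 SRD15 cells co-transfected with T7-HMGCR and Flag-CRBN (wild type or YW/AA mutant), then treated with DMSO or 1 μM compound for 16 h; transfected HMGCR measured by immunoblotting.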

[6] = target: T1, Protein cereblon/3-hydroxy-3-methylglutaryl-coenzyme A reductase (Cricetulus griseus); test: Protac activity at CRBN/HMGCR in 5'-GCAAGGCAGUGUAUAUUAU-3' siRNA transfected in Insig-1/Insig-2 deficient Chinese hamster SRD15 cells assessed as induction of HMGCR degradation at 1 uM after 16 hrs by immunoblotting analysis
In short: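 SRD15 cells (Insig-1/Insig-2-deficient CHO-7) in Medium A with 5% FBS at 37 °C, 5% CO2; transfected with negative-control or Crbn-targeting siRNA duplexes for 48 h, then given 1 μM degrader for 16 h. HMGCR by SDS-PAGE immunoblot of RIPA lysates. Knockdown efficiency checked by qRT-PCR against hamster GAPDH, comparative CT method. n = 3 independent experiments.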

[7] = target: T2, Protein cereblon/3-hydroxy-3-methylglutaryl-coenzyme A reductase (Homo sapiens); test: Protac activity at human Flag-tagged CRBN/Myc-tagged HMGCR expressed in HEK293T cells assessed as induction of HMGCR immunoprecipitation 1 uM preincubated for 16 hrs followed by pomalidomide addition addition and measured after 5 hrs by Western blot analysis; type: cell-based; conditions: HEK-293T
[8] = target: T3, Sterol regulatory element-binding protein 2 (Mus musculus) (UniProt Q3U1N2); test: Activation of SREBP2 pathway in mouse primary hepatocytes assessed as increase in HMGCR mRNA expression at 0.3 to 1 uM afer 16 hrs by quantitative real-time PCR analysis; type: cell-based
T3 sequence (whole entry): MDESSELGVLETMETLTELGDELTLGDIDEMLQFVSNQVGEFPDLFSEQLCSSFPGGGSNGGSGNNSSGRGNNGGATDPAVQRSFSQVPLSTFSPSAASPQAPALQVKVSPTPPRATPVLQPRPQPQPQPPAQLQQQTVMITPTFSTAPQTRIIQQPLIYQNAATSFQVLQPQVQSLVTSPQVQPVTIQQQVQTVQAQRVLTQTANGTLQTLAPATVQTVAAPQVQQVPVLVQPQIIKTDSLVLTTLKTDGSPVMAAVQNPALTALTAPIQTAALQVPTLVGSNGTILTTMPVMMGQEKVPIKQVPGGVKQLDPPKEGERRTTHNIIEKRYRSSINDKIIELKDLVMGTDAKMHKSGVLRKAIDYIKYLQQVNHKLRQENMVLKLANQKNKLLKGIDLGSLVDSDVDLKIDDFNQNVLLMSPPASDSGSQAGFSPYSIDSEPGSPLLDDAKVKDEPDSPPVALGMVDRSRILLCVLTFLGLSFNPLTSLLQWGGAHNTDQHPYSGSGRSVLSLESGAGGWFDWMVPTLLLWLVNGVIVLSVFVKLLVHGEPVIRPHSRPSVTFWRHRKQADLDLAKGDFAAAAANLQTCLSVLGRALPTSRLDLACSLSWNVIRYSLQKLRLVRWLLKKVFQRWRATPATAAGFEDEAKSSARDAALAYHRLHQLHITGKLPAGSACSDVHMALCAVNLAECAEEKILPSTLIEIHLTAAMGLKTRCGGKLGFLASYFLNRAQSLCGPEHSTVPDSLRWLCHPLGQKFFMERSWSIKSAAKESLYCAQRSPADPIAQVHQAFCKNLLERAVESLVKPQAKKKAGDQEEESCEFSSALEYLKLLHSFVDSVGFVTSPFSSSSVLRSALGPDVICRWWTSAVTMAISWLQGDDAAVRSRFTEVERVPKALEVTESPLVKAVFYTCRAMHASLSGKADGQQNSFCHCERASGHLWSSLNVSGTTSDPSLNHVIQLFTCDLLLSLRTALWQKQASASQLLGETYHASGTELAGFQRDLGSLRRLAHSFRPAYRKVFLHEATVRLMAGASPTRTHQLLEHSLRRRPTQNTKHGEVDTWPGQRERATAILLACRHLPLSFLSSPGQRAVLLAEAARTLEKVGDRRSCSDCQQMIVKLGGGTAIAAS

T2 sequence (P04035 whole entry, looked up): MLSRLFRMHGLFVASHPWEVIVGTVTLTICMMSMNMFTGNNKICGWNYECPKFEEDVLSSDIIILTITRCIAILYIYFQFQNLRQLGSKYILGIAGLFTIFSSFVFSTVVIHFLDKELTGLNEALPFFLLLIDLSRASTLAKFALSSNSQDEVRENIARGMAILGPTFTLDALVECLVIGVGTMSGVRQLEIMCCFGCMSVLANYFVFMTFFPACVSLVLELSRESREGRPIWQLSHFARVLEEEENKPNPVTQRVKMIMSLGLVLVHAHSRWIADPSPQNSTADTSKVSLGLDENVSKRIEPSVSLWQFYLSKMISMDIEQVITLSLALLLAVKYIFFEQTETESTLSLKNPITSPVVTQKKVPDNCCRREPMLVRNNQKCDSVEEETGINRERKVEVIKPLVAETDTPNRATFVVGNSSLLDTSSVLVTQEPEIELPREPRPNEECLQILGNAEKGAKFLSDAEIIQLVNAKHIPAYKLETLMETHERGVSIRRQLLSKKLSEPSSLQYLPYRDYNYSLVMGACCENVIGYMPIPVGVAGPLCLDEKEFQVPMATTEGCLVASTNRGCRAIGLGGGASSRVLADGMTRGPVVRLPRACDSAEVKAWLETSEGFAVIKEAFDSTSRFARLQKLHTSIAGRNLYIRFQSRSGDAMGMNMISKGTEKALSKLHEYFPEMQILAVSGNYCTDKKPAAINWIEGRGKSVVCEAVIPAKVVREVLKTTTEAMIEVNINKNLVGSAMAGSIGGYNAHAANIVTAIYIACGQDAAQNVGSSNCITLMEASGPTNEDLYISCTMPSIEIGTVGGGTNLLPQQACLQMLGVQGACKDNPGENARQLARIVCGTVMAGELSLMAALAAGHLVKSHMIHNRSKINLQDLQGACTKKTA
T2 sequence (Q96SW2 whole entry, looked up): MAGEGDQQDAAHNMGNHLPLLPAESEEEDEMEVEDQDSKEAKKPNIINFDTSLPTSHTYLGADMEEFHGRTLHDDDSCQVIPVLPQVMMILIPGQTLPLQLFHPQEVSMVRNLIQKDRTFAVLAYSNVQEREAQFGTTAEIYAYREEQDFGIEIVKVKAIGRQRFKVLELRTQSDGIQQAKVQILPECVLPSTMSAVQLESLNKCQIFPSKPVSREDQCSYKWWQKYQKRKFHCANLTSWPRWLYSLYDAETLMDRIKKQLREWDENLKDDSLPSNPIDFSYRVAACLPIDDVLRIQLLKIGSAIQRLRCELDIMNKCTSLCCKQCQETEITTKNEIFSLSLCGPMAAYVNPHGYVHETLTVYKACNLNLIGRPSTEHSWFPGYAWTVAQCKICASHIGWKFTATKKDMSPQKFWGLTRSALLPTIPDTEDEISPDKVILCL

## CC(C)c1c(C(=O)Nc2ccccc2)c(-c2cccc(OCCCc3cn(CCOCCOCCOCCOCCNc4cccc5c4C(=O)N(C4CCC(=O)NC4=O)C5=O)nn3)c2)c(-c2ccc(F)cc2)n1CC[C@@H](O)C[C@@H](O)CC(=O)O (stereo partly drawn)
[1]
  fold change (FC): 0.6
[2]
  fold change (FC): 0.3
[3]
  fold change (FC): 0.4
[4]
  fold change (FC): 1
[5]
  Activity: Active
[6]
  Activity: inactive
[7]
  Activity: inactive
[8]
  Activity: Active

Source: ChEMBL document CHEMBL4602720, “Degradation versus Inhibition: Development of Proteolysis-Targeting Chimeras for Overcoming Statin-Induced Compensatory Upregulation of 3-Hydroxy-3-methylglutaryl Coenzyme A Reductase” (J Med Chem, 2020)
